From PubChem BioAssay
Hits are enriched below; roughly 3.7% of the tested compounds scored in any of these assays.
KCNK3 block – human KCNK3 channel inhibitors, primary screen, CHO cells, FluxOR thallium flux, B-score | FluxOR fluorescence; stronger effect = lower value | actives 0.84% (n = 340,000) | B-score at 10 µM | AID 602410, 2012 | Potassium channel subfamily K member 3 (Homo sapiens), O14649;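 active = B-score under library mean minus 4 SD, starting fluorescence ratio at most library mean plus 5 SD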;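 also: more negative B-score means stronger inhibition of thallium flux through KCNK3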
Kir21 inh – inhibitors of mouse Kir2.1 inward-rectifier potassium channel | Inward rectifier potassium channel 2 (Mus musculus), P35561 | HEK293-Kir2.1, FluxOR thallium flux fluorescence; stronger effect = lower value | B-score at 10 µM | actives 0.85% (n = 310,000);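 active = fluorescence ratio B-score at or below minus 3 SD of library scores, with starting-brightness B-score within 2 SD, cut at about -4.2 in these data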;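 also: channel flux triggered by added potassium and thallium sulfate stimulus; B-score of peak minus minimum fluorescence over baseline after thallium stimulus; more negative B-score means stronger Kir2.1 block with less thallium influx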
KCNQ1 pot – potentiators or activators of KCNQ1 channel, primary screen, cell-based, thallium flux, high-throughput. actives 0.35% (n = 310,000). Potassium voltage-gated channel subfamily KQT member 1 (Homo sapiens), P51787. B-score at 10 µM. CHO-K1 KCNQ1, thallium flux FluxOR fluorescence; stronger effect = higher value. AID 2648, 2010;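 active = fluorescence ratio B-score, a plate-corrected score, at least three library SD, with initial intensity B-score within 5 SD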
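Assay system: CHO-K1 cells stably expressing KCNQ1. Medium: assay buffer for compound exposure, DMSO matched across wells. Timing: 37 °C overnight plating, 90-min dark dye load, 20-min compound pretreatment. Signal: kinetic FluxOR fluorescence, 10 s baseline plus 110 s post-stimulus.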
KCNK9 block – KCNK9 potassium channel inhibitors, primary screen, HEK293 cells, thallium flux; Potassium channel subfamily K member 9 (Homo sapiens), Q9NPC2; FluxOR thallium flux fluorescence; stronger effect = lower value; B-score at 10 µM; actives 1.2% (n = 310,000); AID 488922, 2010;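 active = ratio B-score over 3 SD below the library mean, with starting fluorescence within 5 SD of its mean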;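 also: negative B-score means less thallium flux so channel inhibition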
hERG rescue – hERG rescue from dofetilide block, primary screen, cell-based, CHO-hERG, FluxOR thallium flux, dofetilide IC70; Voltage-gated inwardly rectifying potassium channel KCNH2 (Homo sapiens), Q12809; dofetilide IC70 present; activation (rescue from dofetilide block), less the hit threshold, % at 10 µM; actives 0.51% (n = 310,000); AID 1511, 2009;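 active = activation above the mean of controls blocked by dofetilide plus 5 SD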;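 also: thallium influx through hERG after potassium depolarization seen as dye fluorescence rise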
Target sequence (Q12809 whole entry, looked up): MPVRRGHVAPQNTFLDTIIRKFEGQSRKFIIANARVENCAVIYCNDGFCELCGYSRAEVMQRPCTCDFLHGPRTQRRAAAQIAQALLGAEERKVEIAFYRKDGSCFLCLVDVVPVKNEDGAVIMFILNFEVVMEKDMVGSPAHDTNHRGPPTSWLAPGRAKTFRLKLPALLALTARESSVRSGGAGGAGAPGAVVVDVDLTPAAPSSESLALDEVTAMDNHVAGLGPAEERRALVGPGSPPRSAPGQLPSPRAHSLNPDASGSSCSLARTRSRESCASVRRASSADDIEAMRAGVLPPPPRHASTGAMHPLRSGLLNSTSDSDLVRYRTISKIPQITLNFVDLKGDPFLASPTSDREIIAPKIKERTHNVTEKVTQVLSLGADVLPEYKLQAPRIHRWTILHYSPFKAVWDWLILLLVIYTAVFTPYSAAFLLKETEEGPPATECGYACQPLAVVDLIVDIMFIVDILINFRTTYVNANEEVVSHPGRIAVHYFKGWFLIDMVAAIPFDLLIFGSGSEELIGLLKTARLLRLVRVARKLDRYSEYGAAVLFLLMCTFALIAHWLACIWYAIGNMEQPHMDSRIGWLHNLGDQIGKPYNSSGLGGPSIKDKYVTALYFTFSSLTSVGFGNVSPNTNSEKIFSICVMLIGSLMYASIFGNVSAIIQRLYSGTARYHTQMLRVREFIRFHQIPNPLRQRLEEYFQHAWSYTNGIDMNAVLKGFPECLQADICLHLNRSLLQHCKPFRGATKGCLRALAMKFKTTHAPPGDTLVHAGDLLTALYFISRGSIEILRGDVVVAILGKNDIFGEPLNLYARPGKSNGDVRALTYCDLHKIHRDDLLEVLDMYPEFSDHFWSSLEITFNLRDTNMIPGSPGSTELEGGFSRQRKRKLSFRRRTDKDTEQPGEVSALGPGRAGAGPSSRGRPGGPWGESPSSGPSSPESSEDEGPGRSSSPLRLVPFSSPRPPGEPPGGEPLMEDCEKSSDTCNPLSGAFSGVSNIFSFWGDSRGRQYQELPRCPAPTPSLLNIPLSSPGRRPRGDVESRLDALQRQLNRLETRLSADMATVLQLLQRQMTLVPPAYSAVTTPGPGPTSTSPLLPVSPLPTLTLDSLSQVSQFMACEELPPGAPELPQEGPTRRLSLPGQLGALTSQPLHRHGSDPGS
KCNQ1 block – inhibitors of human KCNQ1 channel, primary screen, cell-based, thallium flux, high-throughput; AID 2642, 2010; CHO-K1 KCNQ1, FluxOR thallium flux fluorescence; stronger effect = higher value; B-score at 10 µM; actives 1.3% (n = 310,000);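 active = compounds whose thallium flux B-score, printed positive for inhibition, exceeds three library SD while starting fluorescence stays within three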;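 also: channel opened by potassium depolarization with thallium stimulus after 20 min compound exposure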
KCNK9 inh conf – KCNK9 potassium channel inhibitors, confirmation, HEK293 cells, thallium flux, duplicate; shares compounds with KCNK9 block; FluxOR thallium flux fluorescence; inhibition, % at 10 µM; actives 43% (n = 4,900); AID 492992, 2010;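 active = thallium signal inhibited by more than 5 SD of the compound-free buffer control wells, on both duplicate plates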;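 also: 0% = assay buffer control wells without compound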
Kir2-1 spec – mouse Kir2.1 channel inhibition, confirmation, selectivity assay for KCNK9 modulator project, cell-based, HEK293, thallium flux; shares compounds with KCNK9 block; Kir2.1 cells, FluxOR thallium flux fluorescence; inhibition, % at 10 µM; actives 4% (n = 4,900); AID 492993, 2010;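 active = thallium signal drop more than 5 SD beyond the mean of the no-compound control wells, seen in both duplicate plates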;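 also: signal is fluorescence rise after thallium addition divided by baseline fluorescence; plate controls were assay buffer only for no effect and full block by chlorpromazine control for full effect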
KCNK9 uninduced – thallium flux in non-induced HEK293 cells, confirmation, counter-screen for KCNK9 inhibitor project, cell-based, second counter screen, non-induced KCNK9-HEK293; shares compounds with KCNK9 block; FluxOR thallium flux; inhibition, % at 10 µM; actives 40% (n = 4,900); AID 492997, 2010;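 active = thallium signal drop beyond 5 SD of the untreated control mean, on both duplicate plates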;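 also: plate controls were buffer only IC0 wells for no effect and SID17386958 at its maximal inhibitory level for full effect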
Starred values were filed as active, the others as inactive; i = inactive; . = no result given.

SMILES	KCNK3 block	Kir21 inh	KCNQ1 pot	KCNK9 block	hERG rescue	KCNQ1 block	KCNK9 inh conf	Kir2-1 spec	KCNK9 uninduced
COCCN(C(=S)Nc1cc(C)cc(C)c1)C(C)c1cccs1 (stereo not drawn)	i	-0.8	i	i	-4	i	.	.	.
Cc1ccc(C)c(N2CCN(C(=O)c3cc4c(C)nc5ccccc5c4o3)CC2)c1	i	-1	i	-8.8*	-4	i	35%*	i	i
COC(=O)c1cc(CN2CCN(c3ccccc3)CC2)ccc1O	i	-0.45	i	i	-3	i	i	i	i
Cc1ccc(OCc2cc(C(=O)N3CCCCCCC3)no2)cc1C	i	2	i	i	-5	i	.	.	.
O=C(Nc1ccccc1)C(=O)Nc1ccccn1	i	-0.31	i	i	-8	i	.	.	.
O=C1CN(C(=O)Cn2ncc(Cl)c(Cl)c2=O)c2ccccc2N1	i	-0.05	i	i	-21	i	.	.	.
Cc1nc(N2CCCCC2)c2c(C)c(C(=O)Nc3ccccc3C(F)(F)F)sc2n1	i	1.3	i	i	-3	i	.	.	.
CCOc1ccc(N2C(=O)C3=C(C(c4ccc(Cl)cc4)=NCCN3)C2c2cccnc2)cc1 (stereo not drawn)	i	0.22	i	i	-10	i	.	.	.
CC(C)CCn1nnnc1CN1CCN(C(c2ccccc2)c2ccccc2)CC1	i	-1.2	i	i	-11	i	.	.	.
C=CCc1cc(C)ccc1OCCOCCC(C(=O)OCC)C(=O)OCC	i	-8.6*	i	i	-13	i	i	i	i
COc1cc(CNCCO)cc(Cl)c1OCc1ccc(Cl)cc1Cl	i	-11*	i	-8.7*	-20	i	46%*	62%*	i
CCCCN(CCCC)CCNC(=O)CN1C(=O)COc2ccc(S(=O)(=O)N3CCC(C)CC3)cc21	i	-1.9	i	i	-6	i	.	.	.
CCOC(=O)C(C#N)(Cc1cc(OC)cc(OC)c1)Cc1cc(OC)cc(OC)c1	i	1.9	i	-14*	-6	i	56%*	i	46%*
O=C(Nc1nc2c(F)cccc2s1)c1ccco1	i	-0.93	i	i	-7	i	.	.	.
CCCNC(=O)c1onc(CSc2ccc(Cl)cc2)c1C(=O)NC(C)C	i	1.8	i	i	-13	i	i	i	i
O=C(NCc1ccccn1)c1cccc(S(=O)(=O)N2CCc3ccccc32)c1	i	.	.	.	.	.	.	.	.
Cc1ccc(C(=O)N2NC(c3ccc(F)cc3)C3C(=O)N(c4ccc(C)c(C)c4)C(=O)C32)cc1 (stereo not drawn)	i	0.56	i	i	-8	i	.	.	.
COc1ccc(Nc2cc(C)nc(N)n2)cc1	i	-0.8	i	i	-6	i	.	.	.
COc1ccc(OC)c(CCNC(=O)CSc2ccsc2[N+](=O)[O-])c1	i	-0.04	i	i	-3	i	.	.	.
COc1ccc(/C=C/C(O)=C2/C(=O)N(C)C3(C)CC2c2ccccc2O3)cc1 (stereo not drawn)	i	0.69	i	-10*	-12	i	41%*	i	30%*
CC(C)CSC1=NSC2=NC(=O)/C(=C\c3ccccc3)C(=N)N12	i	1.2	20*	i	22*	i	i	i	i
CCN(CC)c1ccc(-c2nn3c(-c4n[nH]c5c4CCC5)nnc3s2)cc1	-9*	0.89	i	-14*	-12	i	44%*	i	36%*
CCc1ccc(OCCCCCn2ccnc2)cc1	i	-2.3	i	i	-3	i	.	.	.
CCn1c(=O)n(CC)c2cc(N3CCCC3)c(NC(=O)c3ccccc3F)cc21	i	0.64	i	i	-7	i	.	.	.
COc1ccc(NS(=O)(=O)c2cc(NC(=O)CCSc3ccccc3)ccc2OC)cc1	i	0.11	i	i	1	i	i	i	i
SMILES	KCNK3 block	Kir21 inh	KCNQ1 pot	KCNK9 block	hERG rescue	KCNQ1 block	KCNK9 inh conf	Kir2-1 spec	KCNK9 uninduced
COc1ccc(C)cc1NC(=O)CC(O)(C(F)(F)F)C(F)(F)F	i	2.1	i	-9.6*	-15	i	i	i	i
COc1ccc(C(c2nnnn2Cc2cccs2)N2CCN(c3ccccc3F)CC2)cc1 (stereo not drawn)	i	-1.1	i	-12*	-5	i	28%*	i	38%*
NC(=O)c1ccc(C(=O)N/N=C/c2cccc(Oc3ccccc3)c2)cc1	i	-0.51	i	i	-13	i	.	.	.
COc1ccc(C(=O)NCc2nnc(SCC(=O)Nc3ccccc3OC)n2C)cc1	i	0.5	i	i	-5	i	i	i	i
Cc1cc(C(=O)N/N=C/c2ccc(-c3cccc(Cl)c3)o2)n[nH]1	i	-1	i	-14*	-10	i	34%*	i	32%*
Cc1ccc(S(=O)(=O)N2C[C@@H]3CCCC[C@@H]3[C@@H](C)[C@H]2c2cn(Cc3ccccc3)c3ncccc23)cc1	i	.	.	.	.	.	.	.	.
CCOc1ccccc1NC(=O)CSc1n[nH]c(N)n1	i	-0.28	i	i	-6	i	.	.	.
CCN(CC)S(=O)(=O)c1cc(NC(=O)C(C)N(C)CC(=O)Nc2c(C)cccc2C)ccc1C (stereo not drawn)	i	-1.2	i	-10*	-11	i	52%*	i	36%*
O=C(NCC1CCCO1)c1cccc(S(=O)(=O)Nc2ccc(F)cc2)c1 (stereo not drawn)	i	.	.	.	.	.	.	.	.
Cn1c(-c2ccc(C=O)s2)nc2c3ccccc3c3ccccc3c21	i	-1.6	i	-10*	-5	7*	33%*	i	72%*
